Shown are actives, neighbours in structure and some others; about 1.3% of the full set was active somewhere.
NTR1 ag: agonists of human neurotensin receptor NTR1 | 0.17% of 330,000 active | activation, % at 20 µM | NTR1-U2OS beta-arrestin-GFP spot imaging, agonist mode | AID 493036 | P30989;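 active = activation at or above 40% of the spot to cytoplasm intensity ratio, with at least 20 cells analyzed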;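 note: 0% = DMSO without peptide and 100% = 100 nM NTR1 peptide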
Arr AP2 block: blocks beta-arrestin peptide binding to AP2 adaptin | FITC-arrestin peptide / GST-AP2 beads, flow cytometry; AP2 beta2 appendage carries R879A mutation | inhibition, % at 10 µM | 0.31% of 340,000 active | AID 504490;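 active = inhibition above a set limit, near 3 SD of compounds lacking own fluorescence, cut at about 54% in these data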;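 note: plate controls were DMSO wells for no effect and 5 µM unlabelled arrestin peptide for full effect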
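system = GST-tagged AP2 beta2-adaptin appendage (R879A) on 4 µm glutathione beads | reagent = FITC-labelled arrestin peptide probe, 50 nM final | schedule = compound with beads 12 min RT, then probe 1 h RT | signal = HyperCyt-sampled flow cytometry, FL1 channel, ex 488/em 535 nm | read-out = percent response from loss of bead-bound FITC fluorescence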
PLCg1 inh: blocks human PLC-gamma1 enzyme activity; P19174; purified PLC-gamma1, fluorogenic substrate, fluorescence; inhibition, % at 12.2 µM; 0.84% of 370,000 active; in the data active = inhibition above about 9.5%
Target sequence (P19174 whole entry, looked up): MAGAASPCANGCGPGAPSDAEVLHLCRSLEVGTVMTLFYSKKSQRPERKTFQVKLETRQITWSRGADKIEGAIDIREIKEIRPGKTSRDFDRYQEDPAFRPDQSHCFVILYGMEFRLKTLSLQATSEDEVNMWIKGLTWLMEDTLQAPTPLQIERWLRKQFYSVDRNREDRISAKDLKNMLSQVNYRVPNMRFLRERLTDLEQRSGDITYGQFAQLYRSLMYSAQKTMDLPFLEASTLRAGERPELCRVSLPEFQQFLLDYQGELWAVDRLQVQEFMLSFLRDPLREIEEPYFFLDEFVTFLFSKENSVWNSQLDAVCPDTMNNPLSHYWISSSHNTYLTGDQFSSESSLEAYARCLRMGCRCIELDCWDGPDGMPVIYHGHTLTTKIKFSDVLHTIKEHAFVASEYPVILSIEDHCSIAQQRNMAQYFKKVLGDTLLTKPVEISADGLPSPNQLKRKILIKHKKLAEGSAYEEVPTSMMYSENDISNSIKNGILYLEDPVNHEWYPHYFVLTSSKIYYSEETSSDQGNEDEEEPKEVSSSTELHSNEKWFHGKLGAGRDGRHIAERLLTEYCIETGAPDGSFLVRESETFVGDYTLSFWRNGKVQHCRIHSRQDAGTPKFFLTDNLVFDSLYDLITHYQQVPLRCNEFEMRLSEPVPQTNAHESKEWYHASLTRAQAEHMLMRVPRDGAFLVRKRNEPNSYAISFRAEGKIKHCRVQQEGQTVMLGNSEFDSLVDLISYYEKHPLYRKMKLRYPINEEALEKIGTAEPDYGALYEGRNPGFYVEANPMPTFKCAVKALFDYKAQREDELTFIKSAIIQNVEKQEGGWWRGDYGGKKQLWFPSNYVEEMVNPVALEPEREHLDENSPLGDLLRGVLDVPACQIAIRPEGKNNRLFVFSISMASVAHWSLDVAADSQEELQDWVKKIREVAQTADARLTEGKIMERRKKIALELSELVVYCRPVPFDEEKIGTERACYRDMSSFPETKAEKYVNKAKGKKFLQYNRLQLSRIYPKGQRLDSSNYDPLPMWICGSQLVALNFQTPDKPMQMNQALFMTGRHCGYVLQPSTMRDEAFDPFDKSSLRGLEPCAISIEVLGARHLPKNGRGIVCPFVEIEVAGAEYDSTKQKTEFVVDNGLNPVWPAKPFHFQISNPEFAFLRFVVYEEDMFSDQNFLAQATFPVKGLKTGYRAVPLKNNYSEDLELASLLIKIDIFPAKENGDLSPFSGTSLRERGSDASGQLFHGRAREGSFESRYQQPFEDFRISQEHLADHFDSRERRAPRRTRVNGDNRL
PLCb3 inh: inhibitors of human phospholipase C beta3. Purified PLC-beta3, fluorogenic substrate, fluorescence. 0.18% of 370,000 active. AID 720704. inhibition, % at 12.2 µM;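 note: 0% = median of compound wells on plate and 100% = full blocker control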
NTR1 ag conf: confirmation of agonists of human NTR1 | shares compounds with NTR1 ag | NTR1-U2OS beta-arrestin-GFP translocation imaging | activation, % at 20 µM | 38% of 480 active | AID 504550;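 active = mean activation at 20 µM of at least 40%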;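 note: 0% = DMSO without peptide and 100% = 100 nM NTR1 peptide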
Arr AP2 CP1: blocks beta-arrestin peptide binding to human AP2; 2% of 1,300 active; shares compounds with Arr AP2 block; GST-AP2 beads, FITC arrestin peptide binding, flow cytometry; GST-fused beta2-adaptin appendage, R879A mutant; inhibition, % at 10 µM;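 active = inhibition above a set limit, roughly 3 SD of non-fluorescent compound noise, cut at about 38% in these data; inactive = inhibition at or below that limit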;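 note: loss of bead fluorescence from 50 nM FITC arrestin peptide bound to appendage; 0% = negative control wells and 100% = excess unlabelled arrestin peptide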
GST-FITC bead: counter-screen for beta-arrestin AP2 inhibitors: GST-GSH bead binding; AID 588338; 2% of 1,300 active; GST-fluorescein binding to GSH beads, fluorescence; shares compounds with Arr AP2 block; inhibition, % at 10 µM;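 active = inhibition above 50%, about 3 SD of the inhibition seen with non-fluorescent compounds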;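 note: fluorescein maleimide labelled GST captured on 4 micron glutathione beads; higher means more loss of bead fluorescence from quenching or blocked binding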
PLCgamma1 ctr: inhibits human PLC-gamma1 in PLC-beta3 counter-screen; shares compounds with PLCg1 inh; purified PLC-gamma1, fluorogenic substrate, fluorescence; inhibition, % at 12.3 µM; 3.1% of 3,300 active; in the data active = inhibition above about 9.5%
PLCb3 confirm: human PLC-beta3 inhibition, confirmation. shares compounds with PLCg1 inh. purified PLC-beta3, fluorogenic substrate fluorescence. inhibition, % at 12.3 µM. 1% of 3,300 active
* = called active by the depositor. Cut-off read from the data, not from the text of the source, unless noted: active = inhibition above about 11%; inactive = the rest.

Screening O=C1c2[nH]nc(-c3ccccc3)c2C(c2ccc(F)cc2)N1Cc1ccccc1 (stereo not drawn) returned PLCg1 inh 4 and PLCb3 inh 2.
`CC(C)Oc1ccc(CCNC(=O)C2CCC(=O)N(Cc3cccc(F)c3)C2)cc1` (stereo not drawn) gave NTR1 ag 1, Arr AP2 block -5, PLCg1 inh 1, PLCb3 inh -5, Arr AP2 CP1 11 and GST-FITC bead -1.
CCC[C@H]1[C@@H](NC(=O)c2ccc(C)cc2)CC[C@@]23CCCN2C(=O)CCC[C@@H]13 was read as PLCg1 inh -2 and PLCb3 inh -2.
Screening Cc1cccc(-n2c(C)cc(/C=C3/C(=N)N4C(c5ccccc5)=CSC4=NC3=O)c2C)c1 returned NTR1 ag 2, Arr AP2 block 55*, PLCg1 inh -4, PLCb3 inh -1, Arr AP2 CP1 -8 and GST-FITC bead 1.
COc1ccc(NS(=O)(=O)c2cccc(C(=O)NCC3(N4CCCCC4)CCCCC3)c2)cc1 was read as NTR1 ag -1, Arr AP2 block -19, PLCg1 inh 2, PLCb3 inh -6, Arr AP2 CP1 12 and GST-FITC bead 6.
For CNC(=O)c1cc(S(=O)(=O)N2CC(C)OC(C)C2)ccc1N1CCCCC1 (stereo not drawn) the results were NTR1 ag 0, Arr AP2 block 16, PLCg1 inh 0, PLCb3 inh -7, Arr AP2 CP1 0 and GST-FITC bead -15.
COc1cccc(-c2csc(NC(=O)Nc3ccccc3)n2)c1 was read as NTR1 ag 72*, Arr AP2 block -10, PLCg1 inh 12*, PLCb3 inh -7, NTR1 ag conf 23, PLCgamma1 ctr 3 and PLCb3 confirm 0.
For O=[N+]([O-])c1ccc(CN2CCN(c3ccc4ccccc4n3)CC2)cc1 the results were NTR1 ag 3, Arr AP2 block 54*, PLCg1 inh 4, PLCb3 inh -2, Arr AP2 CP1 -2 and GST-FITC bead 2.
Screening CSc1nc(N)nc(SCC(=O)C23CC4CC(CC(C4)C2)C3)c1C#N returned NTR1 ag 45*, Arr AP2 block -6, PLCg1 inh 0, PLCb3 inh -4 and NTR1 ag conf 13.
Cc1ccc(CN2CCC(c3cc(-c4ccc(Cl)cc4)n[nH]3)CC2)cc1 was read as NTR1 ag 61*, Arr AP2 block -5, PLCg1 inh 11*, PLCb3 inh -2, NTR1 ag conf 6, PLCgamma1 ctr -3 and PLCb3 confirm -5.
Screening COc1cc(N2C[C@@]3(O)CC[C@@H](O)[C@@H](OC)[C@@H]3[C@@](C)(O)[C@@H]2CC=C(C)C)cc(OC)c1OC returned PLCg1 inh -3 and PLCb3 inh -2.
Screening COc1ccc(N2C(=O)c3n[nH]c(C(C)C)c3C2c2ccccc2)cc1 (stereo not drawn) returned PLCg1 inh -5 and PLCb3 inh 1.
For O=C(OC12CCCN(C1)/C(=C/c1ccccc1)C2)c1ccc(F)cc1 (stereo not drawn) the results were PLCg1 inh -2 and PLCb3 inh -4.
Screening COCCNC(=O)c1cccc(S(=O)(=O)N2CC3(C)CC2CC(C)(C)C3)c1 (stereo not drawn) returned NTR1 ag 1, Arr AP2 block 63*, PLCg1 inh -2, PLCb3 inh -1, Arr AP2 CP1 -2 and GST-FITC bead 1.
CN(C(=O)COc1ccccc1C(=O)NCCOc1ccccc1)c1ccccc1 was read as NTR1 ag 107*, Arr AP2 block 12, PLCg1 inh 15*, PLCb3 inh 17*, NTR1 ag conf 63*, PLCgamma1 ctr 6 and PLCb3 confirm 12*.
`CCOc1ccc2nc(NC(=O)CS(=O)(=O)c3ccccc3)sc2c1` gave NTR1 ag -1, Arr AP2 block 81*, PLCg1 inh 4, PLCb3 inh 4, Arr AP2 CP1 4 and GST-FITC bead -2.

Screens: PubChem, several laboratories
